# ChEMBL document CHEMBL5058577, “EUbOPEN Chemogenomics Library 2 (Multiplex)” (2022)
# System: U2OS
# Experiment: Multiplex assay against U2OS
# Type: toxicity, cell-based
# Conditions: human
# Outline: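 Four dyes were applied at seeding to live cells: Hoechst33342, BioTracker Green Microtubule Cytoskeleton Dye, MitoTracker Red and Annexin V Alexa Fluor 680. Imaging after compound addition used a CQ1 microscope at 37°C and 5% CO2. CellPathfinder machine-learning gating then sorted cells into Hoechst high-intensity objects or normal cells, normal cells into healthy, pyknosed or fragmented nuclei, and pyknosed cells into mitotic or apoptotic, with tubulin, mitochondrial-mass and membrane-permeability phenotypes given as per cents of healthy-nucleus cells.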
# [1] = 12 h, 1 µM, compound concentration 1 uM, replicate 1
# [2] = 12 h, 1 µM, compound concentration 1 uM, replicate 2
# [3] = 12 h, 10 µM, compound concentration 10 uM, replicate 1
# [4] = 12 h, 10 µM, compound concentration 10 uM, replicate 2
# [5] = 24 h, 1 µM, compound concentration 1 uM, replicate 1
# [6] = 24 h, 1 µM, compound concentration 1 uM, replicate 2
# [7] = 24 h, 10 µM, compound concentration 10 uM, replicate 1
# [8] = 24 h, 10 µM, compound concentration 10 uM, replicate 2
# [9] = 48 h, 1 µM, compound concentration 1 uM, replicate 1
# [10] = 48 h, 1 µM, compound concentration 1 uM, replicate 2
# [11] = 48 h, 10 µM, compound concentration 10 uM, replicate 1
# [12] = 48 h, 10 µM, compound concentration 10 uM, replicate 2
compound,measurement,setting,value
CCn1c(-c2nc3cc(C(=O)N4CCCC(N)C4)ccc3n2C)cc2ccccc21.Cl (stereo unspecified),Population Apoptotic (%),[1],61%
same,Population Fragmented Nuclei (%),[1],22%
same,Population Healthy Nuclei (%),[1],67%
same,Population Hoechst High Intensity Objects (%),[1],0%
same,Population Membrane Permeable-Phenotype (%),[1],4%
same,Population Mitochondria Different-Phenotype (%),[1],3%
same,Population Mitotic Cells (%),[1],38%
same,Population Normal (%),[1],99%
same,Population Pyknosed Nuclei (%),[1],9%
same,Population Tubulin-Different-Phenotype (%),[1],2%
same,Total Cell Count,[1],213
same,Population Apoptotic (%),[2],100%
same,Population Fragmented Nuclei (%),[2],18%
same,Population Healthy Nuclei (%),[2],77%
same,Population Hoechst High Intensity Objects (%),[2],5%
same,Population Membrane Permeable-Phenotype (%),[2],15%
same,Population Mitochondria Different-Phenotype (%),[2],18%
same,Population Mitotic Cells (%),[2],0%
same,Population Normal (%),[2],94%
same,Population Pyknosed Nuclei (%),[2],3%
same,Population Tubulin-Different-Phenotype (%),[2],13%
same,Total Cell Count,[2],90
same,Population Apoptotic (%),[3],48%
same,Population Fragmented Nuclei (%),[3],24%
same,Population Healthy Nuclei (%),[3],56%
same,Population Hoechst High Intensity Objects (%),[3],2%
same,Population Membrane Permeable-Phenotype (%),[3],34%
same,Population Mitochondria Different-Phenotype (%),[3],29%
same,Population Mitotic Cells (%),[3],51%
same,Population Normal (%),[3],97%
same,Population Pyknosed Nuclei (%),[3],19%
same,Population Tubulin-Different-Phenotype (%),[3],27%
same,Total Cell Count,[3],277
same,Population Apoptotic (%),[4],54%
same,Population Fragmented Nuclei (%),[4],21%
same,Population Healthy Nuclei (%),[4],60%
same,Population Hoechst High Intensity Objects (%),[4],1%
same,Population Membrane Permeable-Phenotype (%),[4],25%
same,Population Mitochondria Different-Phenotype (%),[4],55%
same,Population Mitotic Cells (%),[4],45%
same,Population Normal (%),[4],98%
same,Population Pyknosed Nuclei (%),[4],18%
same,Population Tubulin-Different-Phenotype (%),[4],48%
same,Total Cell Count,[4],135
same,Population Apoptotic (%),[5],82%
same,Population Fragmented Nuclei (%),[5],22%
same,Population Healthy Nuclei (%),[5],68%
same,Population Hoechst High Intensity Objects (%),[5],1%
same,Population Membrane Permeable-Phenotype (%),[5],6%
same,Population Mitochondria Different-Phenotype (%),[5],3%
same,Population Mitotic Cells (%),[5],17%
same,Population Normal (%),[5],98%
same,Population Pyknosed Nuclei (%),[5],9%
same,Population Tubulin-Different-Phenotype (%),[5],3%
same,Total Cell Count,[5],249
same,Population Apoptotic (%),[6],66%
same,Population Fragmented Nuclei (%),[6],25%
same,Population Hoechst High Intensity Objects (%),[6],3%
same,Population Membrane Permeable-Phenotype (%),[6],14%
same,Population Mitochondria Different-Phenotype (%),[6],13%
same,Population Mitotic Cells (%),[6],33%
same,Population Normal (%),[6],96%
same,Population Pyknosed Nuclei (%),[6],5%
same,Population Tubulin-Different-Phenotype (%),[6],13%
same,Total Cell Count,[6],112
same,Population Apoptotic (%),[7],62%
same,Population Fragmented Nuclei (%),[7],27%
same,Population Healthy Nuclei (%),[7],54%
same,Population Hoechst High Intensity Objects (%),[7],2%
same,Population Membrane Permeable-Phenotype (%),[7],16%
same,Population Mitochondria Different-Phenotype (%),[7],34%
same,Population Mitotic Cells (%),[7],38%
same,Population Normal (%),[7],97%
same,Population Pyknosed Nuclei (%),[7],17%
same,Population Tubulin-Different-Phenotype (%),[7],11%
same,Total Cell Count,[7],288
same,Population Apoptotic (%),[8],73%
same,Population Fragmented Nuclei (%),[8],19%
same,Population Healthy Nuclei (%),[8],64%
same,Population Hoechst High Intensity Objects (%),[8],3%
same,Population Membrane Permeable-Phenotype (%),[8],20%
same,Population Mitochondria Different-Phenotype (%),[8],53%
same,Population Mitotic Cells (%),[8],26%
same,Population Normal (%),[8],96%
same,Population Pyknosed Nuclei (%),[8],16%
same,Population Tubulin-Different-Phenotype (%),[8],26%
same,Total Cell Count,[8],146
same,Population Apoptotic (%),[9],75%
same,Population Fragmented Nuclei (%),[9],16%
same,Population Healthy Nuclei (%),[9],76%
same,Population Hoechst High Intensity Objects (%),[9],2%
same,Population Membrane Permeable-Phenotype (%),[9],8%
same,Population Mitochondria Different-Phenotype (%),[9],3%
same,Population Mitotic Cells (%),[9],25%
same,Population Normal (%),[9],97%
same,Population Pyknosed Nuclei (%),[9],6%
same,Population Tubulin-Different-Phenotype (%),[9],5%
same,Total Cell Count,[9],354
same,Population Apoptotic (%),[10],70%
same,Population Fragmented Nuclei (%),[10],22%
same,Population Healthy Nuclei (%),[10],70%
same,Population Hoechst High Intensity Objects (%),[10],4%
same,Population Membrane Permeable-Phenotype (%),[10],10%
same,Population Mitochondria Different-Phenotype (%),[10],9%
same,Population Mitotic Cells (%),[10],30%
same,Population Normal (%),[10],95%
same,Population Pyknosed Nuclei (%),[10],7%
same,Population Tubulin-Different-Phenotype (%),[10],8%
same,Total Cell Count,[10],145
same,Population Apoptotic (%),[11],78%
same,Population Fragmented Nuclei (%),[11],26%
same,Population Healthy Nuclei (%),[11],53%
same,Population Hoechst High Intensity Objects (%),[11],5%
same,Population Membrane Permeable-Phenotype (%),[11],23%
same,Population Mitochondria Different-Phenotype (%),[11],22%
same,Population Mitotic Cells (%),[11],21%
same,Population Normal (%),[11],94%
same,Population Pyknosed Nuclei (%),[11],19%
same,Population Tubulin-Different-Phenotype (%),[11],11%
same,Total Cell Count,[11],353
same,Population Apoptotic (%),[12],77%
same,Population Fragmented Nuclei (%),[12],18%
same,Population Healthy Nuclei (%),[12],64%
same,Population Hoechst High Intensity Objects (%),[12],6%
same,Population Membrane Permeable-Phenotype (%),[12],24%
same,Population Mitochondria Different-Phenotype (%),[12],39%
same,Population Mitotic Cells (%),[12],22%
same,Population Normal (%),[12],93%
same,Population Pyknosed Nuclei (%),[12],16%
same,Population Tubulin-Different-Phenotype (%),[12],19%
same,Total Cell Count,[12],173
